High-throughput results: PubChem BioAssay, Johns Hopkins Ion Channel Center
This is a sample that favours compounds with a hit; in the whole collection about 3.5% have one here.
MrgX1 allo act = allosterically activates human MrgX1 receptor signaling. Q96LB2. MrgX1-HEK293, Fluo-4 calcium flux, FDSS; active compounds read high. B-score at 10 µM. hit rate 0.63% among 310,000. AID 588675;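 active = plate-corrected calcium response at least 3 library SD above typical, normal starting fluorescence, not activating the receptor alone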;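 note: compound read alongside a low EC10 to EC30 dose of BAM8-22 agonist; peak minus trough fluorescence over baseline measured at the second addition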
RGS4 block = human RGS4 inhibition; P49798; HEK293 M3R/RGS4 inducible, Fluo-4 calcium flux; active compounds read high; triggered by carbachol at its EC20; B-score at 10 µM; hit rate 0.45% among 310,000; AID 463165;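 active = B-score, a plate-corrected calcium signal, over three deviations above library mean, with baseline fluorescence within five deviations of library mean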;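 note: RGS4 expression induced by doxycycline in cells with stable M3 receptor; B-score is computed from the integrated fluorescence ratio over baseline after carbachol; higher B-score means a larger calcium signal and so more RGS4 inhibition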
Target sequence (P49798 whole entry, looked up): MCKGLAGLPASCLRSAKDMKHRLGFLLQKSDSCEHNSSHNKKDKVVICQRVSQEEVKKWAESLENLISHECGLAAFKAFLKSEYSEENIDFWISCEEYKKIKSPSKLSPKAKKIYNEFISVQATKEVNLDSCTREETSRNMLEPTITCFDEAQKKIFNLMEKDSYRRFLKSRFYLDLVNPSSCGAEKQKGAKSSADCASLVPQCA
MrgX1 agonist = activates human MrgX1 receptor signaling; AID 588627; MrgX1-HEK293 cells, Fluo-4 calcium fluorescence, agonist mode; active compounds read high; Q96LB2; hit rate 0.44% among 310,000; B-score at 10 µM;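 active = calcium response B-score plate-corrected fluorescence ratio at least 3 library SD, with starting fluorescence B-score inside 5 SD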
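Material: MrgX1-expressing HEK293 cells; input: 15,000 cells per well; doses: test compound given as first of three sequential additions; schedule: overnight plating before 1 h dye loading; technique: Fluo-4 NW calcium-flux fluorescence, kinetic read; evaluation: baseline-normalised fluorescence change ratio, B-scored; control set: plate-wise positive and negative controls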
RGS4 pot = potentiators or activators of RGS4; HEK293 M3R/inducible RGS4, carbachol calcium flux Fluo4; active compounds read low; B-score at 10 µM; hit rate 0.92% among 310,000; AID 463111;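 active = B-score of the integrated calcium signal more than 4 SD below the library mean, with starting fluorescence not abnormally high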;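 note: negative B-score means reduced calcium response which marks RGS4 activation or potentiation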
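Assay system: HEK293 FlpIn-TREx cells, stable M3R, doxycycline-inducible RGS4 / Probe or stimulus: carbachol, ECmax concentration / Times: overnight RGS4 induction, 30 min dye load 37 °C, 20 min compound RT / Signal: kinetic calcium fluorescence imaging with Fluo4-AM dye, 2 µM / Measure: Agonist-evoked peak-minus-minimum fluorescence over baseline, integrated ratio, B score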
MrgX1 antag = antagonists of human MrgX1 receptor. Q96LB2. MRGX1-HEK293 calcium flux, Fluo-4, BAM8-22 antagonism; active compounds read low. B-score at 10 µM. hit rate 1.3% among 310,000;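 active = calcium-response B-score plate-corrected more than 3 library SD below zero, starting fluorescence within 5 deviations, no agonist response on first addition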;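 note: peak minus trough fluorescence over baseline after final BAM8-22 challenge near maximal dose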
RGS4 block valid = RGS4 inhibitor validation; AID 492999; HEK293 M3R/RGS4, carbachol calcium Fluo-4 fluorescence; carbachol added at its EC20; 0 = buffer wells, 100 = carbachol control; shares compounds with RGS4 block; hit rate 65% among 1,700; calcium response, % at 10 µM;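 active = duplicate-averaged calcium response above the buffer-only control mean plus 5 SD of those controls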;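 note: integrated fluorescence ratio F max minus min over baseline F0; higher response in RGS4-induced cells means RGS4 inhibition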
RGS4 uninduced = counter-screen for RGS4 inhibitors: effect in non-induced cells. shares compounds with RGS4 block. HEK293 M3R non-induced, carbachol calcium Fluo-4; submaximal (EC20) carbachol stimulus; buffer wells 0%, carbachol control wells 100%. activity (percent), % at 10 µM. hit rate 20% among 1,900. AID 493000; call rule not given here;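 note: RGS4 induction absent so cells express M3R without RGS4; higher means more calcium signal and flags a non-specific hit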
M3R basal Ca ctr = signal in non-induced cells without carbachol, RGS4 inhibitor counter-screen | HEK293 M3R/RGS4 non-induced, Fluo-4 calcium, no carbachol; normalised: buffer wells 0%, carbachol wells 100% | calcium response (agonist-mode artifact), % at 10 µM | shares compounds with RGS4 block | hit rate 22% among 1,900 | AID 493001;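 active = duplicate-averaged calcium rise in uninduced cells above buffer wells' mean plus 5 SD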
* marks the source's active call; other numbers are inactive results; i = inactive; . = no result shown.

SMILES	MrgX1 allo act	RGS4 block	MrgX1 agonist	RGS4 pot	MrgX1 antag	RGS4 block valid	RGS4 uninduced	M3R basal Ca ctr
C=CCn1c(SCC(=O)N(CCOC)c2c(N)n(CC(C)C)c(=O)[nH]c2=O)nc2ccccc21	i	i	i	i	i	.	.	.
Cc1cc(C)c(S(=O)(=O)N2CCC(C(=O)NCc3ccco3)CC2)c(C)c1	i	i	i	i	i	.	.	.
O=C(CSc1ncn[nH]1)N1N=C2/C(=C/c3ccccc3)CCCC2C1c1ccccc1 (stereo not given)	i	5.1*	i	i	i	10%*	i	i
CCOC(=O)Cn1nc(C)c(NC(=O)c2ccc(Br)o2)c1C	i	i	i	i	i	.	.	.
CCCc1[nH]nc2c1C(c1cn[nH]c1-c1ccc(F)cc1)C(C#N)=C(N)O2 (stereo not given)	i	16*	i	i	i	38%*	44%*	15%*
Cc1ccc(NC(=O)c2cccc(NC(=O)CC3SC(N4CCCCC4)=NC3=O)c2)nc1 (stereo not given)	i	i	i	i	i	.	.	.
COc1cc(NS(=O)(=O)c2ccc(Nc3nc(-c4cccc([N+](=O)[O-])c4)cs3)cc2)nc(OC)n1	i	i	i	i	i	.	30%*	i
O=C(CSc1nnc(SCc2ccc(Cl)cc2)s1)N/N=C/c1c[nH]c2ccccc12	i	i	i	i	i	.	i	i
CCCCCn1c(=O)c2ccccc2n2c(=S)[nH]nc12	i	i	i	i	i	.	.	.
COc1ccccc1-c1nnc2n1N=C(c1ccc(O)c(O)c1)CS2	i	i	i	i	i	.	i	i
O=C(CCN1CCN(c2ccccc2)CC1)c1ccc(Br)cc1	i	27*	i	i	i	16%*	i	i
COc1ccc(C(=O)Nc2ccccc2C(=O)O)cc1Cl	i	i	i	i	i	.	.	.
COc1ccc(-c2cc(C(F)(F)F)n3nc(C(=O)NCc4ccco4)cc3n2)cc1OC	i	8.2*	i	i	i	10%*	i	10%*
CC1=NN(c2ccc(Cl)cc2)C(=O)C1C(c1cccc(O)c1)c1c(C)[nH]n(-c2ccc(Cl)cc2)c1=O (stereo not given)	i	i	i	i	i	.	36%*	i
Cc1c(Cl)ccc2sc(NC(=O)C3CC3)nc12	i	6.2*	i	i	i	8.0%*	i	i
CCCn1c(SCC(=O)Nc2cc(S(=O)(=O)N(C)C)ccc2OC)n[nH]c1=O	i	i	i	i	i	.	.	.
COCCNC(=O)c1cn(Cc2c(F)cccc2Cl)nn1	i	i	i	i	i	.	i	i
CCCCC1=CC2=C(c3ccco3)C(=O)C(C)(OC(=O)c3ccc(OC)cc3)C(=O)C2=CN1CCCOC(C)C (stereo not given)	i	i	i	i	i	i	i	i
CCOc1ccc(-c2csc(Cn3c(CN4CCN(C)CC4)nc4ccccc4c3=O)n2)cc1	i	i	i	i	i	.	.	.
CC1(C)CC(=O)C2=C(C1)Nc1ccccc1S2	i	i	i	i	i	.	.	.
N#C/C(=C\c1cccs1)C(=O)c1ccccc1Cl	i	18*	i	i	i	56%*	i	8.5%*
Fc1ccc(Br)cc1C1C=C(c2ccc(Br)cc2)Nc2ncnn21 (stereo not given)	i	i	i	i	i	.	.	.
COc1ccc(Nc2nnc(-c3ccccc3)c3ccccc23)cc1C(=O)N1CCCCC1	i	5*	i	i	i	148%*	88%*	i
